The record followed here is ChEMBL document CHEMBL1154919, “Synthesis and biological evaluation of 12-aminoacylphorboids” (J Nat Prod, 2010).

Each structure is given as a SMILES string. Calls of active or inactive are those of the source. The calls are words filed in the database; no cut-off is given here.

Assay [1] deals with Protein kinase C delta type (Homo sapiens) (UniProt Q05655). Nature of the assay: Activation of PKCdelta assessed as [32P] incorporation after 10 mins by scintillation counting.
Sequence of Protein kinase C delta type (Homo sapiens) (Q05655 whole entry, looked up): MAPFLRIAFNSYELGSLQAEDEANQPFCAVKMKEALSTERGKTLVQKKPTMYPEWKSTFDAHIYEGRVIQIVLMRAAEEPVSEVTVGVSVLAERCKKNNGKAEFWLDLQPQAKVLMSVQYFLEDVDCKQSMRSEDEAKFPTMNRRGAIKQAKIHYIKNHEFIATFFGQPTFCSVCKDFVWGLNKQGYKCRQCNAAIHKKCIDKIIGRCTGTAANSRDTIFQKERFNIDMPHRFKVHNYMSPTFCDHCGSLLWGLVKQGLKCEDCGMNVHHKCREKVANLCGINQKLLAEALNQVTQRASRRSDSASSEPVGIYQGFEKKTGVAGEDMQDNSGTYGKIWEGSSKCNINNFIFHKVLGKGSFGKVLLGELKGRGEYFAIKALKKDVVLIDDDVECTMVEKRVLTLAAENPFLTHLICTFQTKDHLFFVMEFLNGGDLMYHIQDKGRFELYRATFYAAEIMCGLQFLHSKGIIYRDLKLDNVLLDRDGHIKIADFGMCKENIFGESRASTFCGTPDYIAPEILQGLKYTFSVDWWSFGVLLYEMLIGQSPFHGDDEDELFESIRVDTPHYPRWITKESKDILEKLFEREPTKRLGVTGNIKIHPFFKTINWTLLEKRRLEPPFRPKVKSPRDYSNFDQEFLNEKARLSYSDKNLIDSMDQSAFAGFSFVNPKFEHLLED
Assay [2] relates to Human immunodeficiency virus 1. Nature of the assay: Activation of latent recombinant HIV1 LTR-GFP gene expression infected in human Jurkat LAT-GFP cells assessed as GFP level at 10 uM after 6 hrs by flow cytometry in presence of PKCinhibitor G06976 pretreated for 30 mins. The format is functional, organism-based. In outline:
(§1)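 Jurkat LAT-GFP cells (latent HIV-LTR-driven GFP clone) pretreated 30 min with PKC inhibitor (1 µM), then stimulated with compound at 10 µM for 6 h.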
For orientation: In flow cytometry, cells or beads pass a laser one at a time.

Assay [3] concerns the target Protein kinase C alpha type (Homo sapiens) (UniProt P17252). Nature of the assay: Activation of PKCalpha assessed as [32P] incorporation after 10 mins by scintillation counting.
The subject of assay [4] is Human immunodeficiency virus 1. In words: Activation of latent recombinant HIV1 LTR-GFP gene expression infected in human Jurkat LAT-GFP cells assessed as GFP level at 10 uM after 6 hrs by flow cytometry in presence of pan-PKC inhibitor G06983 pretreated for 30 mins. The format is functional, organism-based. In outline: as §1
Assay [5] deals with Human immunodeficiency virus 1. Nature of the assay: Activation of latent recombinant HIV1 LTR-GFP gene expression infected in human Jurkat LAT-GFP cells assessed as GFP positive cells at 10 uM after 6 hrs by flow cytometry. It is filed as functional, organism-based. In a few lines: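 Jurkat-derived clone latently infected with recombinant virus carrying GFP under HIV-LTR promoter, exposed to compound for 6 h. Histograms shown are one of three independent experiments.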

Assay [6] deals with Protein kinase C delta type (Homo sapiens) (UniProt Q05655). Nature of the assay: Activation of PKCdelta in human Jurkat cells assessed as enzyme phosphorylation after 15 mins by Western blotting. The format is cell-based. In outline: (§2)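 Jurkat LAT-GFP cells (10^6 cells/ml) exposed for 15 min to compound (increasing concentrations) or TPA 1 µM. Lysed in HEPES pH 8.0 buffer with 0.5% NP-40 and protease/phosphatase inhibitors. 30 µg protein run on 10% SDS-PAGE, blotted to nitrocellulose, probed with anti-phospho-PKCδ (Thr505) and anti-panPKC, ECL detection.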
(In western blotting, separated proteins are transferred to a membrane and probed.)

In assay [7] the test system is Human immunodeficiency virus 1. In words: Activation of latent recombinant HIV1 LTR-GFP gene expression infected in human Jurkat LAT-GFP cells assessed as GFP positive cells after 6 hrs by flow cytometry relative to control. It is filed as functional, organism-based. In outline: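 Jurkat-derived clone latently carrying recombinant virus with GFP under the HIV-LTR promoter, stimulated with compound at the indicated concentrations for 6 h.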

The target of assay [8] is T1, Prostaglandin G/H synthase 2 (Rattus norvegicus) (UniProt P35355).
T1 sequence (whole entry): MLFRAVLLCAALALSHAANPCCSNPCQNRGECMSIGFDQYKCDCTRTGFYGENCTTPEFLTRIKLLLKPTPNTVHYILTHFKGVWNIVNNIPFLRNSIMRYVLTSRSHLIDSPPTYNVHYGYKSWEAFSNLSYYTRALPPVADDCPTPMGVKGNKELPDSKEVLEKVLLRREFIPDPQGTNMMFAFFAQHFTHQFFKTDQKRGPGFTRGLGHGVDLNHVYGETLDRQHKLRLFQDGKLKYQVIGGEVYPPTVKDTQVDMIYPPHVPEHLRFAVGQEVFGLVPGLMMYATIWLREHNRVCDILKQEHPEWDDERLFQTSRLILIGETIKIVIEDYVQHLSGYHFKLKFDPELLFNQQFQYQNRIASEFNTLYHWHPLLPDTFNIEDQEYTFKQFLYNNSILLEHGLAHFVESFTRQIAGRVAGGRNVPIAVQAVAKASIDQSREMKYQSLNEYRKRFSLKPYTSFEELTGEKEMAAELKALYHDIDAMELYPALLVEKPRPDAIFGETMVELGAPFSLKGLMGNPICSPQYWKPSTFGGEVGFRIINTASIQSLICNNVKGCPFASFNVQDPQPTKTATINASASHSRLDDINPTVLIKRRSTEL
In words: Inhibition of COX2 in LPS-stimulated rat microglia after 24 hrs by immunoblotting.

Assay [9] addresses T1, Prostaglandin G/H synthase 2 (Rattus norvegicus). Nature of the assay: Inhibition of COX2 in LPS-stimulated rat microglia assessed as PGE2 release after 24 hrs by enzyme immunoassay.
The target of assay [10] is Protein kinase C delta type (Homo sapiens) (UniProt Q05655). Nature of the assay: Activation of PKCdelta in human Jurkat cells assessed as enzyme phosphorylation at 1 uM after 15 mins by Western blotting. The format is cell-based. In outline:
as §2

On to `CC(=O)O[C@@]12[C@H](OC(=O)[C@H](C(C)C)N(C)C)[C@@H](C)[C@]3(O)[C@@H]4C=C(C)C(=O)[C@@H]4CC(CO)=C[C@H]3[C@@H]1C2(C)C`, for which the Activity result in assay [1] and in assay [3] was “Dose-dependent effect” throughout. In addition, the outcome in assay [2], in assay [4], in assay [5] and in [6] was Active.

Turning to `CC(=O)O[C@@]12[C@H](OC(=O)[C@@H](N)C(C)C)[C@@H](C)[C@]3(O)[C@@H]4C=C(C)C(=O)[C@@H]4CC(CO)=C[C@H]3[C@@H]1C2(C)C`, the result in assay [5] was inactive.

Turning to `CCCCCCCCCCCCCC(=O)O[C@@H]1[C@@H](C)[C@@]2(O)[C@@H](C=C(CO)C[C@]3(O)C(=O)C(C)=C[C@@H]23)[C@@H]2C(C)(C)[C@]12OC(C)=O`, the result in assay [7] was Active.

Turning to `CN[C@H](C(=O)O[C@@H]1[C@@H](C)[C@]2(O)[C@@H]3C=C(C)C(=O)[C@@H]3CC(CO)=C[C@H]2[C@@H]2C(C)(C)[C@]12OC(C)=O)C(C)C`, the result in assay [5] was inactive.

In the case of `CC(=O)O[C@@]12[C@H](OC(=O)[C@@H](C(C)C)N(C)C)[C@@H](C)[C@]3(O)[C@@H]4C=C(C)C(=O)[C@@H]4CC(CO)=C[C@H]3[C@@H]1C2(C)C`, the inhibition result in assay [8] is “Active”. Also, the result in [9] was inactive. For the same compound, the outcome in [2], in [4] and in assay [5] was Active.

Turning to `CC(=O)O[C@@]12[C@H](OC(=O)CN(C)C)[C@@H](C)[C@]3(O)[C@@H]4C=C(C)C(=O)[C@@H]4CC(CO)=C[C@H]3[C@@H]1C2(C)C`, the outcome in assay [1], in assay [3] and in [5] was inactive.

Turning to `CC(=O)O[C@@]12[C@H](OC(=O)[C@H](N)C(C)C)[C@@H](C)[C@]3(O)[C@@H]4C=C(C)C(=O)[C@@H]4CC(CO)=C[C@H]3[C@@H]1C2(C)C`, in [5], the outcome was inactive.

In the case of `CCCCCCCCCCCCCC(=O)O[C@@H]1[C@@H](C)[C@]2(O)[C@@H]3C=C(C)C(=O)[C@@]3(O)[C@H](O)C(CO)=C[C@H]2[C@@H]2C(C)(C)[C@]12OC(C)=O`, in assay [10], the outcome was Active.
